Results taken from ChEMBL document CHEMBL4689842, “EUbOPEN Chemogenomics Library wave 1” (2021).
Several values for one entry are separate records, joined by “and”; a condition that tells them apart may be missing. Equal values may be shown once.

Tested on: U2OS
Test: Multiplex assay against U2OS
Format: toxicity, cell-based
Settings: human
Method in brief: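 Live cells were stained at seeding with Hoechst33342, BioTracker Green Microtubule Cytoskeleton Dye, MitoTracker Red and Annexin V Alexa Fluor 680, then imaged on a CQ1 microscope at 37°C and 5% CO2 after compound addition. CellPathfinder machine-learning gating split cells into Hoechst high-intensity objects or normal cells. Normal cells were split into healthy, pyknosed or fragmented nuclei, and pyknosed cells into mitotic or apoptotic. Tubulin, mitochondrial-mass and membrane-permeability phenotypes are per cents of healthy-nucleus cells.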

[1] = 12 h, 1 µM, compound concentration 1 uM, replicate 1
[2] = 12 h, 1 µM, compound concentration 1 uM, replicate 2
[3] = 12 h, 10 µM, compound concentration 10 uM, replicate 1
[4] = 12 h, 10 µM, compound concentration 10 uM, replicate 2
[5] = 24 h, 1 µM, compound concentration 1 uM, replicate 1
[6] = 24 h, 1 µM, compound concentration 1 uM, replicate 2
[7] = 24 h, 10 µM, compound concentration 10 uM, replicate 1
[8] = 24 h, 10 µM, compound concentration 10 uM, replicate 2
[9] = 48 h, 1 µM, compound concentration 1 uM, replicate 1
[10] = 48 h, 1 µM, compound concentration 1 uM, replicate 2
[11] = 48 h, 10 µM, compound concentration 10 uM, replicate 1
[12] = 48 h, 10 µM, compound concentration 10 uM, replicate 2

SMILES: CN(C)C(=O)C(CCN1CCC(O)(c2ccc(Cl)cc2)CC1)(c1ccccc1)c1ccccc1.Cl [LOPERAMIDE HYDROCHLORIDE]
- Population Apoptotic (%) [1]: 37%
- Population Fragmented Nuclei (%) [1]: 11%
- Population Healthy Nuclei (%) [1]: 69%
- Population Hoechst High Intensity Objects (%) [1]: 4%
- Population Membrane Permeable-Phenotype (%) [1]: 5%
- Population Mitochondria Different-Phenotype (%) [1]: 82%
- Population Mitotic Cells (%) [1]: 62%
- Population Normal (%) [1]: 95%
- Population Pyknosed Nuclei (%) [1]: 19%
- Population Tubulin-Different-Phenotype (%) [1]: 87%
- Total Cell Count [1]: 181
- Population Apoptotic (%) [2]: 25%
- Population Fragmented Nuclei (%) [2]: 5%
- Population Healthy Nuclei (%) [2]: 88%
- Population Hoechst High Intensity Objects (%) [2]: 7%
- Population Membrane Permeable-Phenotype (%) [2]: 11%
- Population Mitochondria Different-Phenotype (%) [2]: 90%
- Population Mitotic Cells (%) [2]: 75%
- Population Normal (%) [2]: 92%
- Population Pyknosed Nuclei (%) [2]: 6%
- Population Tubulin-Different-Phenotype (%) [2]: 65%
- Total Cell Count [2]: 55
- Population Apoptotic (%) [3]: 66%
- Population Fragmented Nuclei (%) [3]: 16%
- Population Healthy Nuclei (%) [3]: 42%
- Population Hoechst High Intensity Objects (%) [3]: 5%
- Population Membrane Permeable-Phenotype (%) [3]: 77%
- Population Mitotic Cells (%) [3]: 33%
- Population Normal (%) [3]: 95%
- Population Pyknosed Nuclei (%) [3]: 40%
- Total Cell Count [3]: 129
- Population Apoptotic (%) [4]: 82%
- Population Fragmented Nuclei (%) [4]: 8%
- Population Healthy Nuclei (%) [4]: 48%
- Population Hoechst High Intensity Objects (%) [4]: 6%
- Population Membrane Permeable-Phenotype (%) [4]: 94%
- Population Mitochondria Different-Phenotype (%) [4]: 100%
- Population Mitotic Cells (%) [4]: 17%
- Population Normal (%) [4]: 93%
- Population Pyknosed Nuclei (%) [4]: 43%
- Population Tubulin-Different-Phenotype (%) [4]: 100%
- Total Cell Count [4]: 64
- Population Apoptotic (%) [5]: 60%
- Population Fragmented Nuclei (%) [5]: 10%
- Population Healthy Nuclei (%) [5]: 74%
- Population Hoechst High Intensity Objects (%) [5]: 5%
- Population Membrane Permeable-Phenotype (%) [5]: 6%
- Population Mitochondria Different-Phenotype (%) [5]: 84%
- Population Mitotic Cells (%) [5]: 40%
- Population Normal (%) [5]: 94%
- Population Pyknosed Nuclei (%) [5]: 14%
- Population Tubulin-Different-Phenotype (%) [5]: 75%
- Total Cell Count [5]: 222
- Population Apoptotic (%) [6]: 53%
- Population Fragmented Nuclei (%) [6]: 5%
- Population Healthy Nuclei (%) [6]: 71%
- Population Hoechst High Intensity Objects (%) [6]: 4%
- Population Membrane Permeable-Phenotype (%) [6]: 16%
- Population Mitochondria Different-Phenotype (%) [6]: 89%
- Population Mitotic Cells (%) [6]: 46%
- Population Normal (%) [6]: 95%
- Population Pyknosed Nuclei (%) [6]: 22%
- Population Tubulin-Different-Phenotype (%) [6]: 62%
- Total Cell Count [6]: 68
- Population Apoptotic (%) [7]: 92%
- Population Fragmented Nuclei (%) [7]: 23%
- Population Healthy Nuclei (%) [7]: 18%
- Population Hoechst High Intensity Objects (%) [7]: 4%
- Population Membrane Permeable-Phenotype (%) [7]: 92%
- Population Mitochondria Different-Phenotype (%) [7]: 100%
- Population Mitotic Cells (%) [7]: 7%
- Population Normal (%) [7]: 95%
- Population Pyknosed Nuclei (%) [7]: 57%
- Population Tubulin-Different-Phenotype (%) [7]: 100%
- Total Cell Count [7]: 146
- Population Apoptotic (%) [8]: 98%
- Population Fragmented Nuclei (%) [8]: 10%
- Population Healthy Nuclei (%) [8]: 26%
- Population Hoechst High Intensity Objects (%) [8]: 10%
- Population Membrane Permeable-Phenotype (%) [8]: 86%
- Population Mitochondria Different-Phenotype (%) [8]: 95%
- Population Mitotic Cells (%) [8]: 1%
- Population Normal (%) [8]: 89%
- Population Pyknosed Nuclei (%) [8]: 62%
- Population Tubulin-Different-Phenotype (%) [8]: 95%
- Total Cell Count [8]: 70
- Population Apoptotic (%) [9]: 60%
- Population Fragmented Nuclei (%) [9]: 6%
- Population Healthy Nuclei (%) [9]: 78%
- Population Hoechst High Intensity Objects (%) [9]: 6%
- Population Mitochondria Different-Phenotype (%) [9]: 72%
- Population Mitotic Cells (%) [9]: 40%
- Population Normal (%) [9]: 93%
- Population Pyknosed Nuclei (%) [9]: 15%
- Population Tubulin-Different-Phenotype (%) [9]: 59%
- Total Cell Count [9]: 345
- Population Apoptotic (%) [10]: 61%
- Population Fragmented Nuclei (%) [10]: 7%
- Population Healthy Nuclei (%) [10]: 68%
- Population Hoechst High Intensity Objects (%) [10]: 3%
- Population Membrane Permeable-Phenotype (%) [10]: 8%
- Population Mitochondria Different-Phenotype (%) [10]: 65%
- Population Mitotic Cells (%) [10]: 38%
- Population Normal (%) [10]: 96%
- Population Pyknosed Nuclei (%) [10]: 23%
- Population Tubulin-Different-Phenotype (%) [10]: 47%
- Total Cell Count [10]: 118
- Population Apoptotic (%) [11]: 98%
- Population Fragmented Nuclei (%) [11]: 33%
- Population Healthy Nuclei (%) [11]: 5%
- Population Hoechst High Intensity Objects (%) [11]: 9%
- Population Membrane Permeable-Phenotype (%) [11]: 100%
- Population Mitochondria Different-Phenotype (%) [11]: 100%
- Population Mitotic Cells (%) [11]: 1%
- Population Normal (%) [11]: 90%
- Population Pyknosed Nuclei (%) [11]: 61%
- Population Tubulin-Different-Phenotype (%) [11]: 100%
- Total Cell Count [11]: 177
- Population Apoptotic (%) [12]: 100%
- Population Fragmented Nuclei (%) [12]: 21%
- Population Healthy Nuclei (%) [12]: 30%
- Population Hoechst High Intensity Objects (%) [12]: 21%
- Population Membrane Permeable-Phenotype (%) [12]: 95%
- Population Mitotic Cells (%) [12]: 0%
- Population Normal (%) [12]: 78%
- Population Pyknosed Nuclei (%) [12]: 48%
- Total Cell Count [12]: 92

SMILES: C[C@H]1Oc2cc(cnc2N)-c2c(nn(C)c2C#N)CN(C)C(=O)c2ccc(F)cc21 [LORLATINIB]
- Population Apoptotic (%) [1]: 53% and 37%
- Population Healthy Nuclei (%) [1]: 88% and 89%
- Population Hoechst High Intensity Objects (%) [1]: 2% and 3%
- Population Membrane Permeable-Phenotype (%) [1]: 14%
- Population Mitochondria Different-Phenotype (%) [1]: 20% and 32%
- Population Mitotic Cells (%) [1]: 46% and 62%
- Population Normal (%) [1]: 97% and 96%
- Population Pyknosed Nuclei (%) [1]: 6% and 4%
- Population Tubulin-Different-Phenotype (%) [1]: 15% and 22%
- Total Cell Count [1]: 195 and 218
- Population Apoptotic (%) [2]: 25% and 0%
- Population Healthy Nuclei (%) [2]: 84% and 77%
- Population Hoechst High Intensity Objects (%) [2]: 11% and 9%
- Population Membrane Permeable-Phenotype (%) [2]: 15% and 8%
- Population Mitochondria Different-Phenotype (%) [2]: 35% and 38%
- Population Mitotic Cells (%) [2]: 75% and 100%
- Population Normal (%) [2]: 88% and 90%
- Population Pyknosed Nuclei (%) [2]: 10% and 2%
- Population Tubulin-Different-Phenotype (%) [2]: 26% and 35%
- Total Cell Count [2]: 129 and 122
- Population Apoptotic (%) [5]: 57% and 38%
- Population Fragmented Nuclei (%) [5]: 6% and 5%
- Population Healthy Nuclei (%) [5]: 86% and 87%
- Population Hoechst High Intensity Objects (%) [5]: 2%
- Population Membrane Permeable-Phenotype (%) [5]: 11% and 7%
- Population Mitochondria Different-Phenotype (%) [5]: 22% and 25%
- Population Mitotic Cells (%) [5]: 42% and 61%
- Population Normal (%) [5]: 97%
- Population Pyknosed Nuclei (%) [5]: 6% and 7%
- Population Tubulin-Different-Phenotype (%) [5]: 16% and 28%
- Total Cell Count [5]: 254 and 277
- Population Apoptotic (%) [6]: 55% and 21%
- Population Fragmented Nuclei (%) [6]: 9% and 18%
- Population Healthy Nuclei (%) [6]: 81% and 70%
- Population Hoechst High Intensity Objects (%) [6]: 9% and 6%
- Population Membrane Permeable-Phenotype (%) [6]: 14% and 8%
- Population Mitochondria Different-Phenotype (%) [6]: 33% and 41%
- Population Mitotic Cells (%) [6]: 44% and 78%
- Population Normal (%) [6]: 90% and 93%
- Population Pyknosed Nuclei (%) [6]: 8% and 10%
- Population Tubulin-Different-Phenotype (%) [6]: 31%
- Total Cell Count [6]: 140 and 145
